The values below come from PubChem BioAssay.

The nature of assay [1]: reducers of endogenous Her2 protein level, primary screen, SKBR3 breast tumor cells, AlphaScreen, ATP viability (AID 461;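 active = Her2 level under about 52% in both replicate screens, with viability over 70% of control, limit read from the data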;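 for Her2 level: lower value means less Her2 protein in the cells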;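 for viability: percent of carrier control wells set as 100% viability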). Particulars: 18-24 h, measured here: SKBR3 viability, ATP luminescence, at 10 µM. On the technique in general: Alpha assays give light when donor and acceptor beads are brought close together.
The target of assay [2] is Receptor tyrosine-protein kinase erbB-2 (Homo sapiens) (UniProt P04626). The description is as above. Particulars: 18-24 h, at 10 µM, stronger effect = lower value.
The nature of assay [3]: SK-BR-3 cell growth inhibitors, pilot screen, 24 h, human (AID 572;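 active = viability at or below 10% of carrier control in both of two separate runs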;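 note: compound exposure lasted between 18 and 24 h rather than exactly 24 h; 100% = carrier-treated control wells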). To be noted: SK-BR-3 viability, CellTiter-Glo luminescence, at 10 µM, stronger effect = lower value. In general terms: In ATP-based viability assays light output follows the ATP content of the culture.
Assay [4] can be described thus: HUVEC growth inhibition – cell-based, human, primary screen (AID 575).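 Note: 100% = median of untreated cell wells with 0.1% DMSO on each plate.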 To be noted: HUVEC proliferation, CellTiter-Glo luminescence, 72 h; at 10 µM; stronger effect = lower value. In outline:
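system = HUVEC primary cells | amount = 1250 cells/well | buffer or medium = supplemented EBM, 2% fetal bovine serum | dosing = single-point 10 µM, DMSO 0.1% final | times = 72 h compound incubation | detection = CTG luminescence | read-out = % viability relative to median vehicle-well signal on each plate | control set = vehicle and MePR control wells | format = collagen-coated 384-well format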

The nature of assay [5]: growth inhibitors of H69AR lung tumor, primary screen, human, duplicate replicates (AID 580;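 active = viability at or under a set limit in both replicates, limit being median viability minus 3 SD, cut at about 48% in these data, passing the limit was not always enough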;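 note: 100% = mean luminescence of untreated wells and 0% = no signal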). Particulars: H69AR lung tumor cells viability, ATP luminescence, 72 h; at 10 µM; stronger effect = lower value.
The nature of assay [6]: reversal of MRP1-mediated doxorubicin resistance, pilot screen, H69AR cells, doxorubicin co-treatment (AID 601;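 active = viability loss from added drug above about 55%, and viability with drug at most 40%, in both replicates, limit read from the data, passing the limit was not always enough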). To be noted: CellTiter-Glo, 72 h, at 10 µM; for differential viability (reversal): stronger effect = higher value.
A short description of assay [7]: 384-well plate pilot, post-Golgi transport modulator project, inhibition of yeast transport mutant growth (AID 636; in the data active = inhibition above about 31%). To be noted: absorbance 615 nm, about 18 h, stronger effect = higher value.
The nature of assay [8]: growth suppression of yeast trafficking mutant, preliminary HTS, modulators of trafficking downstream of Golgi apparatus project, 1536-format plate, OD 615 nm (AID 637; in the data active = inhibition above about 30%). Particulars: yeast transport mutant growth, absorbance 615 nm, 18 h; stronger effect = higher value.
The mark [9] stands for this setting: H69AR cells + 2 uM doxorubicin, measured here: viability with 2 uM doxorubicin, stronger effect = lower value.
Setting [10] is: H69AR cells, compound alone cytotoxicity.

The source made the active and inactive calls.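 Rule for the calls, unless noted: active = viability at or below 30% in both replicate assays; inconclusive = viability at or below 30% in just one of the two assays; inactive = the rest.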

Chain of Receptor tyrosine-protein kinase erbB-2 (Homo sapiens) (P04626 whole entry, looked up): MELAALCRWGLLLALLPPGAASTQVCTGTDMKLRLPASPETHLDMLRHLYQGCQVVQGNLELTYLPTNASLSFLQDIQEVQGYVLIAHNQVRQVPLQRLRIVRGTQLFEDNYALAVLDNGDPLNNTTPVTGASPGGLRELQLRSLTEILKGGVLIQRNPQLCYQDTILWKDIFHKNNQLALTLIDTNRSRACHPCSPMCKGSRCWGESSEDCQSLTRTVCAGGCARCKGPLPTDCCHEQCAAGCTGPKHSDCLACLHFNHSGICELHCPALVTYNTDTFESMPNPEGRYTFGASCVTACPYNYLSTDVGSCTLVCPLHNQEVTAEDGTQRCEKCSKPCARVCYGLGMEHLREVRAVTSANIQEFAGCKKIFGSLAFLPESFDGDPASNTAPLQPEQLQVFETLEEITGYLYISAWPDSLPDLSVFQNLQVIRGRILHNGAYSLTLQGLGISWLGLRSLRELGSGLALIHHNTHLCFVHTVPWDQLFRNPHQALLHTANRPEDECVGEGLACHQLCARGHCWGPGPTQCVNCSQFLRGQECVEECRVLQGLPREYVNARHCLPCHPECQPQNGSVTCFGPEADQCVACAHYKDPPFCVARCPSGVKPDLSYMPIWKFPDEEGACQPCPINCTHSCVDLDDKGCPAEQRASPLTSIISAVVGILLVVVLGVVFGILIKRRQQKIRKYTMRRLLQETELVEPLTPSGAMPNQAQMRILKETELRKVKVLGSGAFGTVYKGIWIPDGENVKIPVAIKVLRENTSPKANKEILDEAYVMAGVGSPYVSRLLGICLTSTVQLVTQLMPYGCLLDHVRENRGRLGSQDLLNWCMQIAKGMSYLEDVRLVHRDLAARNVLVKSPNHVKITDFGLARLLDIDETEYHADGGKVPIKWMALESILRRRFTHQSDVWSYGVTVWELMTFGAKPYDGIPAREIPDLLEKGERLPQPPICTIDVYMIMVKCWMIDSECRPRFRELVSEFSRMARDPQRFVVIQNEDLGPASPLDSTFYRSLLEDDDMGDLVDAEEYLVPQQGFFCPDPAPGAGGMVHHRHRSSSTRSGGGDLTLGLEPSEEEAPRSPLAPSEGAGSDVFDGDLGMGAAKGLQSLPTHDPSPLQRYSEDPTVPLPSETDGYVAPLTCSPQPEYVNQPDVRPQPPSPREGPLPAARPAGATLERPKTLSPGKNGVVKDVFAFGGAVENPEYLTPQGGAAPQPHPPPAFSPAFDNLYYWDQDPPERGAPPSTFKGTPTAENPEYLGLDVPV

For the compound `CCCCOc1ccc(CSc2n[nH]c(C)n2)cc1`, the viability was 83.5% in assay [1]; 83.5% (inactive) in assay [3]; 103% (inactive) in assay [4]; 100% (inactive) in assay [5]; 89.7% in assay [6] (setting [9]); 100% in assay [6] (setting [10]). The Her2 level in assay [2] is 99.5% (inactive). For the same compound, the differential viability (reversal) in assay [6] (H69AR cells + 2 uM doxorubicin) was 10.7% (inactive). In addition, the inhibition in assay [7] was -1.22% (inactive); in assay [8], -0.49% (inactive).
As for `CCOc1ccccc1NC(=O)C1CCCN1C(=O)OCc1ccccc1` (stereo not given), the viability in assay [1] was 84.5%; in assay [3] it was 84.5% (inactive); in assay [4], 111% (inactive); in assay [5] it was 87.6% (inactive); in assay [6] (setting [9]), 85.3%; in assay [6] (setting [10]) it was 87.6%. Besides, the Her2 level in assay [2] is 93.5% (inactive). Moreover, in assay [6] (H69AR cells + 2 uM doxorubicin), the differential viability (reversal) is 2.29% (inactive). Also, the inhibition is -1.71% (inactive) in assay [7] and -10% (inactive) in assay [8].
On to `CCN1CCN(S(=O)(=O)Cc2ccccc2)CC1`, for which the viability in assay [1] was 116%; in assay [3], 116% (inactive); in assay [4], 105% (inactive); in assay [5], 91.4% (inactive); in assay [6] (setting [9]), 92.1%; in assay [6] (setting [10]), 91.4%. In addition, the Her2 level in assay [2] was 114% (inactive). Moreover, the differential viability (reversal) in assay [6] (H69AR cells + 2 uM doxorubicin) is -0.695% (inactive). The inhibition is 1.62% (inactive) in assay [7] and 12.9% (inactive) in assay [8].
In the case of `CCOc1ccc(-c2nnc(N)s2)cc1`, the viability was 95% in assay [1]; 95% (inactive) in assay [3]; 96.3% (inactive) in assay [4]; 118% (inactive) in assay [5]; 92.3% in assay [6] (setting [9]); 118% in assay [6] (setting [10]). Besides, in assay [2], the Her2 level was 90.5% (inactive). Also, the differential viability (reversal) in assay [6] (H69AR cells + 2 uM doxorubicin) is 25.6% (inactive). Also, the inhibition is 0.67% (inactive) in assay [7] and -1.29% (inactive) in assay [8].
As for `CCC(=O)N1Cc2ccccc2-c2ccccc2C1=O`, the viability in assay [1] is 102%; in assay [3] it was 102% (inactive); in assay [4], 80.1% (inactive); in assay [5], 90% (inactive); in assay [6] (setting [9]) it was 85.2%; in assay [6] (setting [10]) it was 90%. For the same compound, the Her2 level in assay [2] is 91% (inactive). In addition, the differential viability (reversal) in assay [6] (H69AR cells + 2 uM doxorubicin) is 4.75% (inactive). For the same compound, the values for the inhibition in assay [7] and in assay [8] were -5.06% (inactive) and 4.76% (inactive), respectively.
With `COCCn1c(SCC(=O)Nc2nnc(C)s2)nnc1-c1ccncc1`, the viability was 110% in assay [1]; 110% (inactive) in assay [3]; 101% (inactive) in assay [4]; 97.9% (inactive) in assay [5]; 86.1% in assay [6] (setting [9]); 97.9% in assay [6] (setting [10]). The Her2 level in assay [2] is 94% (inactive). The differential viability (reversal) in assay [6] (H69AR cells + 2 uM doxorubicin) is 11.8% (inactive). The values for the inhibition in assay [7] and in assay [8] were -5.95% (inactive) and 7.83% (inactive), respectively.
With `CCOc1ccccc1NC(=O)CN(c1ccc(C)cc1)S(=O)(=O)c1c(C)noc1C`, the viability in assay [1] was 133%; in assay [3], 133% (inactive); in assay [4] it was 68.3% (inactive); in assay [5], 81% (inactive); in assay [6] (setting [9]), 90.1%; in assay [6] (setting [10]) it was 81%. For the same compound, the Her2 level in assay [2] was 87% (inactive). In addition, the differential viability (reversal) in assay [6] (H69AR cells + 2 uM doxorubicin) is -9.07% (inactive). Also, the inhibition is -4.46% (inactive) in assay [7] and 5.56% (inactive) in assay [8].
Turning to `COc1ccc(OC)c(CNC(=O)COc2cc(=O)n(C)c3ccccc23)c1`, the viability in assay [1] was 82%; in assay [3], 82% (inactive); in assay [4], 105% (inactive); in assay [5] it was 88% (inactive); in assay [6] (setting [9]), 85%; in assay [6] (setting [10]) it was 88%. In addition, the Her2 level in assay [2] is 86.5% (inactive). In addition, in assay [6] (H69AR cells + 2 uM doxorubicin), the differential viability (reversal) was 2.97% (inactive). The inhibition is 2.31% (inactive) in assay [7] and -4.67% (inactive) in assay [8].
Consider `COc1ccc2nc(NC(=O)c3ccoc3C)sc2c1`, for which the viability in assay [1] was 99%; in assay [3], 99% (inactive); in assay [4], 23.9% (active); in assay [5], 26.1% (active); in assay [6] (setting [9]), 39.8%; in assay [6] (setting [10]), 26.1%. Further, the Her2 level in assay [2] was 87.5% (inactive). For the same compound, in assay [6] (H69AR cells + 2 uM doxorubicin), the differential viability (reversal) was -13.7% (inactive). Moreover, the values for the inhibition in assay [7] and in assay [8] were -3.82% (inactive) and 6.33% (inactive), respectively.
Consider `CCC(=O)Nc1cc(C(=O)NCC2CCCN2CC)c(OC)cc1N(C)C` (stereo not given), for which the viability in assay [1] was 101%; in assay [3], 101% (inactive); in assay [4] it was 91.8% (inactive); in assay [5] it was 114% (inactive); in assay [6] (setting [9]) it was 93.9%; in assay [6] (setting [10]), 114%. Also, in assay [2], the Her2 level was 111% (inactive). Moreover, the differential viability (reversal) in assay [6] (H69AR cells + 2 uM doxorubicin) was 19.7% (inactive). Also, the inhibition is -1.47% (inactive) in assay [7] and -3.23% (inactive) in assay [8].
For `COC(=O)c1ccc(CSc2nc3c(cnn3-c3ccc(F)cc3)c(=O)[nH]2)o1`, the viability is 99% in assay [1]; 99% (inactive) in assay [3]; 65.3% (inactive) in assay [4]; 92.5% (inactive) in assay [5]; 96.9% in assay [6] (setting [9]); 92.5% in assay [6] (setting [10]). Moreover, in assay [2], the Her2 level is 101% (inactive). Moreover, the differential viability (reversal) in assay [6] (H69AR cells + 2 uM doxorubicin) was -4.38% (inactive). Moreover, the inhibition in assay [7] is -2.19% (inactive); in assay [8], -1.9% (inactive).
On to `COc1ccc(C(=O)Nc2cccc(-c3nc4ncccc4o3)c2C)cc1OC`, for which the viability is 99% in assay [1]; 99% (inactive) in assay [3]; 81.8% (inactive) in assay [4]; 92.8% (inactive) in assay [5]; 91.2% in assay [6] (setting [9]); 92.8% in assay [6] (setting [10]). Also, the Her2 level in assay [2] was 122% (inactive). For the same compound, the differential viability (reversal) in assay [6] (H69AR cells + 2 uM doxorubicin) is 1.52% (inactive). In addition, the inhibition in assay [7] was 3.42% (inactive); in assay [8], -3.97% (inactive).
Regarding `O=C(Nc1ccc(N2CCOCC2)cc1)c1cc2ccccc2o1`, the viability in assay [1] is 99.5%; in assay [3], 99.5% (inactive); in assay [4] it was 109% (inactive); in assay [5], 85.7% (inactive); in assay [6] (setting [9]), 82.6%; in assay [6] (setting [10]) it was 85.7%. For the same compound, in assay [2], the Her2 level is 117% (inactive). In assay [6] (H69AR cells + 2 uM doxorubicin), the differential viability (reversal) is 3.15% (inactive). Moreover, the inhibition in assay [7] was -0.26% (inactive); in assay [8] it was -10.8% (inactive).
Consider `C=CCSc1nc(N)c(C(=O)Nc2ccccc2C)cc1C(N)=O`, for which the viability was 93% in assay [1]; 93% (inactive) in assay [3]; 99.9% (inactive) in assay [4]; 87.4% (inactive) in assay [5]; 89.6% in assay [6] (setting [9]); 87.4% in assay [6] (setting [10]). In addition, in assay [2], the Her2 level is 121% (inactive). For the same compound, the differential viability (reversal) in assay [6] (H69AR cells + 2 uM doxorubicin) was -2.21% (inactive). Also, the inhibition in assay [7] is 4.42% (inactive); in assay [8], 4.67% (inactive).

One may read the viability as a read-out of living cells in per cent, often relative to untreated cells. For orientation: inhibition means the drop in the measured response relative to a control, in per cent.
